ChEMBL document CHEMBL1143151, “Design, synthesis and antimalarial activity of benzene and isoquinoline sulfonamide derivatives” (2008)
Converted amounts (≈) assume the structure as drawn.

Test system: Plasmodium falciparum
Assay: Antimalarial activity against Plasmodium falciparum NF54 after 36-40 hrs
Type: functional
In short: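 P. falciparum NF-54 kept in RPMI-1640 with 25 mM Hepes, 1% D-glucose, 0.23% sodium bicarbonate, 10% heat-inactivated human serum; D-sorbitol (5%) synchronized to ring stage. ~1% ring parasitaemia, 3% haematocrit; compound […] µg/mL, duplicate wells, 37 °C candle jar, 36–40 h. Giemsa smears scored microscopically; MIC = concentration blocking full maturation to schizonts. Pyrimethamine reference.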

Structure (SMILES) | MIC [µg/mL]
O=S(=O)(c1ccccc1)N1CCN(c2ccccn2)CC1 | 10 (≈ 33 µM)
O=[N+]([O-])c1ccc(S(=O)(=O)N2CCN(c3ccccn3)CC2)cc1 | 10 (≈ 28.7 µM)
O=[N+]([O-])c1ccc(S(=O)(=O)N2CCN(Cc3ccccc3)CC2)cc1 | 10 (≈ 27.7 µM)
Cc1ccc(S(=O)(=O)N2CCN(CCO)CC2)cc1 | 10 (≈ 35.2 µM)
COc1ccc(CCNS(=O)(=O)c2ccc(C)cc2)cc1OC | 10 (≈ 29.8 µM)
O=[N+]([O-])c1ccc(S(=O)(=O)NCCCN2CCOCC2)cc1 | 10 (≈ 30.4 µM)
O=S(=O)(NCCCN1CCOCC1)c1ccccc1 | 10 (≈ 35.2 µM)
CN(CC(O)CNCc1ccccc1)S(=O)(=O)c1cccc2cnccc12 (centres undefined) | 10 (≈ 25.9 µM)
Cc1ccc(S(=O)(=O)N2CCN(Cc3ccccc3)CC2)cc1 | 10 (≈ 30.3 µM)
O=S(=O)(c1ccccc1)N1CCN(CCO)CC1 | 10 (≈ 37 µM)
CN(CC(O)CNCCc1c[nH]c2ccccc12)S(=O)(=O)c1cccc2cnccc12 (centres undefined) | 10 (≈ 22.8 µM)
CN(CC(O)CNCc1ccco1)S(=O)(=O)c1cccc2cnccc12 (centres undefined) | 10 (≈ 26.6 µM)
CN(CC(O)CNCc1ccc(Cl)cc1Cl)S(=O)(=O)c1cccc2cnccc12 (centres undefined) | 2 (≈ 4.4 µM)
O=S(=O)(c1cccc2cnccc12)N1CCN(CCO)CC1 | 50 (≈ 156 µM)
CN1CCN(S(=O)(=O)c2ccc([N+](=O)[O-])cc2)CC1 | 10 (≈ 35 µM)
Cc1ccc(S(=O)(=O)N2CCN(c3ccc(Cl)cc3)CC2)cc1 | 10 (≈ 28.5 µM)
COc1ccc(CCNS(=O)(=O)c2ccccc2)cc1OC | 10 (≈ 31.1 µM)

Structure (SMILES) | MIC [µg/mL]
Cc1ccc(S(=O)(=O)NCCCn2ccnc2)cc1 | 10 (≈ 35.8 µM)
O=[N+]([O-])c1ccc(S(=O)(=O)N2CCN(CCO)CC2)cc1 | 10 (≈ 31.7 µM)
COc1ccc(CCNCC(O)CN(C)S(=O)(=O)c2cccc3cnccc23)cc1OC (centres undefined) | 10 (≈ 21.8 µM)
NCCN1CCN(S(=O)(=O)c2cccc3cnccc23)CC1 | 10 (≈ 31.2 µM)
CN(CC(O)CNCc1ccccc1Cl)S(=O)(=O)c1cccc2cnccc12 (centres undefined) | 10 (≈ 23.8 µM)
CN(CC(O)CNCCCn1ccnc1)S(=O)(=O)c1cccc2cnccc12 (centres undefined) | 50 (≈ 124 µM)
CN(CC(O)CNCc1ccc(Cl)cc1)S(=O)(=O)c1cccc2cnccc12 (centres undefined) | 10 (≈ 23.8 µM)
O=S(=O)(c1ccccc1)N1CCN(c2ccc(Cl)cc2)CC1 | 10 (≈ 29.7 µM)
O=[N+]([O-])c1ccc(S(=O)(=O)N2CCN(c3cccc(Cl)c3)CC2)cc1 | 10 (≈ 26.2 µM)
CN1CCN(S(=O)(=O)c2ccccc2)CC1 | 10 (≈ 41.6 µM)
Cc1ccc(S(=O)(=O)NCCCN2CCOCC2)cc1 | 10 (≈ 33.5 µM)
CN(CC(O)CNCCc1ccc(O)cc1)S(=O)(=O)c1cccc2cnccc12 (centres undefined) | 50 (≈ 120 µM)
Cc1ccc(S(=O)(=O)N2CCN(C)CC2)cc1 | 10 (≈ 39.3 µM)
CN(CC(O)CNCc1ccc(Cl)c(Cl)c1)S(=O)(=O)c1cccc2cnccc12 (centres undefined) | 2 (≈ 4.4 µM)
COc1ccc(CCNS(=O)(=O)c2ccc([N+](=O)[O-])cc2)cc1OC | 10 (≈ 27.3 µM)
COc1ccc(CCNCC(O)CN(C)S(=O)(=O)c2cccc3cnccc23)cc1 (centres undefined) | 10 (≈ 23.3 µM)
CCc1nc(N)nc(N)c1-c1ccc(Cl)cc1 [PYRIMETHAMINE] | 10 (≈ 40.2 µM)
